ChEMBL document CHEMBL1136695, “Novel and selective imidazole-containing biphenyl inhibitors of protein farnesyltransferase” (Bioorg Med Chem Lett, 2003)
Values joined by “and” are separate entries in the source; they are usually repeats but may differ in a detail not shown here. Equal values may be shown once.

Columns and labels:
[1] = molecular target: Protein farnesyltransferase (Bos taurus, UniProt P29702+P49355); experiment: In vitro inhibitory activity against farnesyltransferase (FTase); format: protein-complex assay
How it was run: (§1)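 FTase and GGTase1 enzymes purified from bovine brain; inhibition measured in vitro by scintillation proximity assay (SPA), IC50 determined.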

[2] = molecular target: Geranylgeranyl transferase type I (Bos taurus, UniProt P29702+Q5EAD5); experiment: In vitro inhibition of geranylgeranyltransferase.; format: protein-complex assay; how it was run: as §1
NIH3T3 [3] = experiment: Inhibitory activity against NIH3T3 ras-transformed cells at 1 uM; format: functional; conditions: Mus musculus
[4] = Oral bioavailability in rat; format: ADME, organism-based; conditions: in vivo
[5] = Half-life time in rat was determined; format: ADME, organism-based; conditions: in vivo
NIH3T3 [6] = experiment: Effective concentration against Ha-RAS processing in NIH3T3 ras-transformed cells; format: functional, cell-based; conditions: Mus musculus

Row | SMILES | IC50 [1] | IC50 [2] | other results
1 | Cn1cncc1CN(c1ccc(C#N)c(-c2cccc3ccccc23)c1)S(=O)(=O)c1ccccc1 | 18 nM | 1900 nM | 
2 | Cn1cncc1CN(Cc1ccccc1)c1ccc(C#N)c(-c2cccc3ccccc23)c1 | 1.5 nM and 11 nM |  | 
3 | Cn1cncc1CN(Cc1ccc(C#N)cc1)c1ccc(C#N)c(-c2cccc3ccccc23)c1 | 1.5 nM | 1000 nM | inhibition at 1 µM (NIH3T3 [3]): 64%
4 | Cc1ccccc1-c1cc(N(Cc2ccccc2)Cc2cnc[nH]2)ccc1C#N | 84 nM |  | 
5 | Cc1ccccc1-c1cc(C(OCc2ccccc2)c2cncn2C)ccc1C#N (stereo not given) | 65 nM |  | 
6 | Cc1ccccc1-c1cc(N(Cc2ccc(C#N)cc2)Cc2cncn2C)ccc1C#N | 10 nM | 1000 nM | inhibition at 1 µM (NIH3T3 [3]): 29%
7 | Cn1cncc1CN(Cc1cccc(C#N)c1)c1ccc(C#N)c(-c2cccc3ccccc23)c1 |  | 150 nM | bioavailability [4]: 10%; half-life [5]: < 1 h; EC50 (NIH3T3 [6]): 50 nM
8 | Cc1ccccc1-c1cc(N(Cc2ccccc2)Cc2cncn2C)ccc1C#N | 11 nM |  | 
9 | Cc1ccccc1-c1cc(N(Cc2cccc(C#N)c2)Cc2cncn2C)ccc1C#N | 0.97 nM | 1200 nM | EC50 (NIH3T3 [6]): 70 nM
10 | Cn1cncc1CN(c1ccc(C#N)c(-c2cccc3ccccc23)c1)C1CCCCC1 | 1.9 nM | 180 nM | 
11 | Cn1cncc1[C@@](N)(c1ccc(Cl)cc1)c1ccc2c(c1)c(-c1cccc(Cl)c1)cc(=O)n2C [TIPIFARNIB] | 0.57 nM |  | EC50 (NIH3T3 [6]): 2 nM
12 | Cc1ccccc1-c1cc(NCc2cncn2C)ccc1C#N | 1000 nM |  | 
13 | NC(=O)N1CCC(CC(=O)N2CCC([C@H]3c4ncc(Br)cc4CCc4cc(Cl)cc(Br)c43)CC2)CC1 [LONAFARNIB] | 7.8 nM |  | EC50 (NIH3T3 [6]): 160 nM
14 | Cn1cncc1CN(Cc1cccc(Cl)c1)c1ccc(C#N)c(-c2cccc3ccccc23)c1 | 0.45 nM | 230 nM | inhibition at 1 µM (NIH3T3 [3]): 45%
15 | Cn1cncc1CN(Cc1ccnc(C#N)c1)c1ccc(C#N)c(-c2cccc3ccccc23)c1 | 0.37 nM | 650 nM | EC50 (NIH3T3 [6]): 80 nM
16 | CCCCN(CCC1CCCCC1)Cc1ccc(C(=O)N[C@@H](CCSC)C(=O)O)c(-c2ccccc2C)c1 | 1 nM |  | 
17 | Cn1cncc1CN(C(=O)c1ccccc1)c1ccc(C#N)c(-c2cccc3ccccc23)c1 | 14 nM | 310 nM | 
